# Autophagy HCS: alters autophagy in cells; calls only at 10 µM (by protocol); AID 463193; MEF GFP-LC3 puncta imaging; test concentration mostly 10 µM; actives 0.98% (n = 190,000);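 active = percentage of spot-positive cells more than 3 SD above its plate mean, without a fluorescence outlier flag or 80% toxicity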;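 note: spot-positive cell cutoff set from DMSO-treated cells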
# SKKanGAS inh: inhibitors of SKKanGAS S. pyogenes growth in kanamycin (SK-promoter or general growth effect); BacTiter-Glo, 6 h; actives 1.3% (n = 300,000); inhibition, % at 7.5 µM;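 active = mean replicate score, as percent of positive control median, at least 50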;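 note: strain carries kanamycin resistance gene driven by streptokinase promoter and grows in 40 µg/ml kanamycin; loss of luminescence reflects streptokinase promoter inhibition or plain growth inhibition; 0% = median of DMSO wells and 100% = positive control at its reference dose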
# Insulin prom up: MIN6 insulin promoter up-regulation; AID 1625; MIN6 insulin promoter-GFP reporter, high-content imaging; stronger effect = higher value; actives 0.3% (n = 190,000); z-score at 5 µM;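 active = z-score above 3 at 5 µM with at least 500 cells counted in the well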
# Cl transport mod: KCC2 (human) Cl- transport modulation; Q9H2X9; KCC2 cells, thallium flux FluoZin-2 fluorescence; B-score of Tl+ flux slope (higher = more flux/activation; lower = inhibition) at 10 µM; actives 2.2% (n = 190,000); AID 1456;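 active = thallium flux slope and its plate-corrected score both differing from the plate sample mean at a set confidence after two filtering rounds, in either direction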;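 note: slope of fluorescence scaled to starting intensity during 10 to 20 s after thallium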
# Rad51 HR inh: blocks human Rad51 in homologous recombination | inhibition, % at 10 µM | hRad51 DNA strand exchange, fluorescence dequenching | Q06609 | actives 0.085% (n = 200,000);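 active = inhibition above 40% at the single screening dose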;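 note: 0% = DMSO control wells and 100% = blanks with heterologous ssDNA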
#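 Material: hRad51 filaments on single-stranded DNA; Reagent: Donor/quencher-labelled 47-bp dsDNA substrate; Compound: 10 µM final, single point; Schedule: 37 °C 15-min filament assembly, 30-min compound preincubation, 15-min exchange; Technique: FRET fluorescence, excitation 485 nm, emission 520 nm; Benchmarks: control wells and blank wells on each plate.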
# WT yeast gro inh: growth inhibition of WT yeast, mitochondrial fusion screen; inhibition, % at 10 µM; mitochondrial fusion phenotypic screen, WT strain; actives 2.1% (n = 190,000); AID 1362; in the data active = inhibition above about 58%; tested in S. cerevisiae
# * marks the source's active call; other numbers are inactive results; i = inactive; ? = inconclusive; . = not tested or not shown; + = active, no number. This is a sample that favours compounds with a hit; in the whole collection about 4.2% have one here.
SMILES,Autophagy HCS,SKKanGAS inh,Insulin prom up,Cl transport mod,Rad51 HR inh,WT yeast gro inh
Cc1cccc(-n2nc(C(=O)c3ccco3)cc(-c3nc4ccccc4[nH]3)c2=N)c1,i,?,-1.1,-1.6,-2,-15
CCN1C(=O)[C@H]2[C@@H](c3ccc(Cl)cc3)N3C(=O)CN(CC4CC4)C(=O)[C@@]3(Cc3ccccc3)[C@H]2C1=O,.,3,.,.,.,.
Cc1ccc(NC(=S)NCCc2ccccc2)c(C)c1,i,-1,0.04,-1.7,-4,70*
COC(=O)N/N=C/c1ccc(-c2cccc(Cl)c2)o1,i,-13,0.43,-1.7,2,12
OC(CSc1c(Cl)cccc1Cl)CN1CCN(c2ccccc2F)CC1 (centres undefined),i,2,0.06,0.15,4,66*
Cc1ccc(C(=O)Nc2cc(Cl)ccc2N2CCCCC2)s1,i,7,-0.27,0.4,.,68*
O=C(Nc1ccc(Br)cc1C(=O)O)c1ccc2c(c1)C(=O)N(Cc1ccccc1)C2=O,.,76*,.,.,.,.
O=C(NC(=S)N1CCCc2ccccc21)c1ccc(Br)cc1,i,0,0.86,72*,2,48
COc1ccc(OC)c(/C=C(\C)C(=O)c2c(C)cc(C)[nH]c2=O)c1,.,1,.,.,.,.
Cc1[nH]n(-c2ccccc2)c(=O)c1C=Nc1cccc2cccnc12,+,-5,-0.82,1.4,0,-6
CS(=O)(=O)c1ccc(-c2nnc(NC(=O)c3ccco3)o2)cc1,.,1,.,.,.,.
CC1C(c2ccccc2)N(C)C(c2ccccc2)C(C)C1(O)C#Cc1ccccc1 (centres undefined),i,.,-0.4,0.89,.,75*
FC(F)(F)c1cc(-c2ccco2)nc(NCc2cccs2)n1,i,3,-0.29,.,3,7
CCOC(=O)c1ccc(NC(=O)c2nc[nH]c2C(=O)NCCCCCNC(=O)OC(C)(C)C)cc1,.,64*,-1.6,-0.75,-2,.
Cc1ccc(Cl)c(OCC(=O)NC2CCN(Cc3ccccc3)CC2)c1,.,-2,.,.,.,.
Cc1cc(C(=O)N/N=C/c2cc(Br)cc([N+](=O)[O-])c2O)c2ccccc2n1,i,106*,.,-1.2,11,3
CCCCC1CCC(c2nc(-c3ccccn3)no2)CC1 (centres undefined),i,61*,0.88,0.5,6,10
CC1CCCC(NC(=O)CCC(=O)N2CCOc3ccccc32)C1C (centres undefined),.,-4,.,.,.,.
COCC1=C(C(=O)OC)C(c2cccs2)n2ncnc2N1 (centres undefined),.,5,-0.19,-0.055,17,.
CCc1c(C2(O)CCCCC2)[nH]c2ccc(C(F)(F)F)cc12,.,69*,.,.,.,.
Cc1ccc(/C=C2/NC(=O)N(Cc3ccccc3F)C2=O)s1,+,-7,1.8,-0.38,-122,12
CC(C)OC(=O)c1ccc(NC(=O)c2ccccc2)cc1,+,-6,.,-0.72,.,29
Fc1ccc2nc(Nc3nc4c(F)cccc4s3)sc2c1,i,7,-0.39,38*,-5,7
CCOC(=O)C1CCN(C(=O)c2cc(S(=O)(=O)N3CCc4ccccc43)ccc2OC)CC1,.,-7,.,.,.,.
Cc1ccc(NC(=S)Nc2ccc(Cl)c(Cl)c2)c(OC(F)F)c1,i,2,-0.12,-0.076,-14,80*
SMILES,Autophagy HCS,SKKanGAS inh,Insulin prom up,Cl transport mod,Rad51 HR inh,WT yeast gro inh
Cn1cnc(S(=O)(=O)Nc2ccc(OC(F)(F)F)cc2)c1,i,-26,-0.5,-0.88,.,-10
CCOC(=O)c1cccc2c1-c1ccccc1/C2=N/O,i,-5,0.46,-0.11,1,73*
COc1ccc(CC2=CC(=O)c3ccccc3C2=O)cc1,.,66*,.,.,.,.
CC1CCCC(NC(=O)CSc2ccc(F)cc2)C1C (centres undefined),i,2,0.94,-0.39,7,-9
Cc1ccc(C)n1-c1ccc(-c2ccnc(N)n2)cc1,i,.,-0.31,1.8,-34,-14
O=C(Nc1ccc(S(=O)(=O)Nc2nccs2)cc1)c1cnc(Cl)c(Cl)c1,.,-3,1.2,-0.083,-22,.
